Bounds are passed on as bounds.

In test [1] the target is T1, Kinesin-like protein KIF11 (Homo sapiens, UniProt P52732).
T1 sequence (P52732 whole entry): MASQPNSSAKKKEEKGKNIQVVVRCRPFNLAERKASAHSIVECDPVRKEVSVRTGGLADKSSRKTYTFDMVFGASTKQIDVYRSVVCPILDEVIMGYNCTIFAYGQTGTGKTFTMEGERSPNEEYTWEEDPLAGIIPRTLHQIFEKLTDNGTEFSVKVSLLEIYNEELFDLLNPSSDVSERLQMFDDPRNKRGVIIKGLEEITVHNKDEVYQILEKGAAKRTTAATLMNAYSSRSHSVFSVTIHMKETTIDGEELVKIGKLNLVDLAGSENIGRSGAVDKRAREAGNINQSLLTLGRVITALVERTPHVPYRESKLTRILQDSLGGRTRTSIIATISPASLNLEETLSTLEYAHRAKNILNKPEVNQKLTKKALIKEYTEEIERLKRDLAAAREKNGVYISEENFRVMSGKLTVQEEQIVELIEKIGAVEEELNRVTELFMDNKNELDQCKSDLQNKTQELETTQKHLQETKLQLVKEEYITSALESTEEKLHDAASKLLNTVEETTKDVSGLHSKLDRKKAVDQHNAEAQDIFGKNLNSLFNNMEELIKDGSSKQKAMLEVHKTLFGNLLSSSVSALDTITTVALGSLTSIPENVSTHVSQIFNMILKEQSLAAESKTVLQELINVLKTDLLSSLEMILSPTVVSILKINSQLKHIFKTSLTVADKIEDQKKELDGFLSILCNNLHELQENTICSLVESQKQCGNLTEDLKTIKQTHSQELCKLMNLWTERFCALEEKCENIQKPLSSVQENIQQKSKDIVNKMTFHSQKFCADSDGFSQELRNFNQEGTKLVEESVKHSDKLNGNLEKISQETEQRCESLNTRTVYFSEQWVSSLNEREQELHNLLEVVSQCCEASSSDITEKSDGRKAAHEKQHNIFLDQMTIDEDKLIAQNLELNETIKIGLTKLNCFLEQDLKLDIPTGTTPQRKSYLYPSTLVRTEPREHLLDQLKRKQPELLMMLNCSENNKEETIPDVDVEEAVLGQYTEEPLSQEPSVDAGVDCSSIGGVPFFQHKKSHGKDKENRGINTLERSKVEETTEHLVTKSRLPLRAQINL
Briefly: Inhibition of human Eg5 expressed in Escherichia coli assessed as microtubule-activated ATPase activity by spectrophotometry. In outline: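 Eg5 residues 2-386 expressed from pET28a in E. coli (0.5 mM IPTG, 20 h at 20 °C), purified on SP-Sepharose then Mono-Q, and dialyzed into PIPES pH 7.5 ATPase buffer. Assay contained 20 mM PIPES pH 7.5, 5.0 mM MgCl2, 1 mM EGTA, paclitaxel-stabilized MTs, ATP and 2% DMSO. Started with ATP, 37 °C for 30 min; Pi detected by malachite green with citrate stop, A610. No-enzyme and no-MT backgrounds subtracted; means of ≥3 experiments.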

Another test deals with AGS. Description: Antiproliferative activity against human AGS cells after 48 hrs by SRB assay. On the technique in general: The SRB assay estimates cell density from bound dye.
Another test deals with PC-3. Description: Antiproliferative activity against human PC3 cells after 48 hrs by SRB assay. Particulars: PC-3, 48 h.
For another test, the system named is A549. Description: Antiproliferative activity against human A549 cells after 48 hrs by SRB assay. To be noted: A549, 48 h.
The next test concerns HepG2. Briefly: Antiproliferative activity against human HepG2 cells after 48 hrs by SRB assay. Particulars: HepG2, 48 h.
A further test deals with HT-29. Briefly: Antiproliferative activity against human HT-29 cells after 48 hrs by SRB assay. Particulars: HT-29, 48 h.

For `CN1CCc2c([nH]c3ccc(Cl)cc23)C1c1cccc(O)c1` (racemic), the IC50 in test [1] is 0.664 µM; in the test on AGS it was 0.75 µM; in the test with PC-3, more than 10 µM; in the test with A549, 1.38 µM; in the test on HepG2, more than 10 µM; in the test with HT-29 it was 7.4 µM.
As to `NCCC(=O)N1CCc2c([nH]c3ccc(Cl)cc23)C1c1c[nH]c2ccccc12` (racemic), the IC50 was 0.043 µM in test [1]; 6.16 µM with AGS; 1.55 µM in the test on PC-3; 1.79 µM with A549; more than 10 µM in the test on HepG2; 6.28 µM in the test with HT-29.
On to `CC(=O)N1CCc2c([nH]c3ccc(Cl)cc23)C1c1c[nH]c2ccccc12` (racemic), for which the IC50 came to 0.337 µM in test [1] and 9.8 µM with A549.
As for `NCCNC(=O)C1Cc2c([nH]c3ccccc23)C(c2cccc(O)c2)N1` (racemic), the half-inhibitory concentration (IC50) in test [1] is 0.065 µM; with A549, more than 10 µM.
On the same counts, the results for `CCCN1CCc2c([nH]c3ccc(Cl)cc23)C1c1cccc(O)c1` (racemic) are 0.169 µM and 1.55 µM.
On the same counts, the results for `CCCC(=O)N1C(C(=O)O)Cc2c([nH]c3ccccc23)C1c1cccc(O)c1` (racemic) are 3.45 µM and more than 10 µM.
For the compound `CCCC(=O)N1CCc2c([nH]c3ccc(Cl)cc23)C1c1c[nH]c2ccccc12` (racemic), the half-maximal inhibitory concentration (IC50) in test [1] is 0.163 µM; with AGS, 7.06 µM; with PC-3 it was 7.29 µM; in the test on A549 it was 9.11 µM; with HepG2, 7.64 µM; with HT-29, 5.86 µM.
Regarding `CCCC(=O)N1C(C(=O)OCC)Cc2c([nH]c3ccccc23)C1c1cccc(O)c1` (racemic), the half-maximal inhibitory concentration (IC50) in test [1] was 0.224 µM; in the test on A549, more than 10 µM.
On the same counts, the results for `CCOC(=O)C1Cc2c([nH]c3ccccc23)C(c2cccc(O)c2)N1C(C)=O` (racemic) are 0.724 µM and more than 10 µM.
For the compound `NCCCCN1CCc2c([nH]c3ccc(Cl)cc23)C1c1cccc(O)c1` (racemic), the half-inhibitory concentration (IC50) in test [1] turned out to be 0.347 µM; in the test on A549, 9.06 µM.
On the same counts, the results for `NCCN1CCc2c([nH]c3ccc(Cl)cc23)C1c1cccc(O)c1` (racemic) are 0.007 µM and 8.7 µM.
On the same counts, the results for `NCCCN1CCc2c([nH]c3ccc(Cl)cc23)C1c1cccc(O)c1` (racemic) are 0.204 µM and 6.73 µM.
On the same counts, the results for `CCOC(=O)C1Cc2c([nH]c3ccccc23)C(c2cccc(O)c2)N1C(=O)C(C)C` (racemic) are 0.38 µM and more than 10 µM.
Regarding `Cc1ccc2[nH]c3c(c2c1)CCN(C)C3c1cccc(O)c1` (racemic), the concentration for half-maximal inhibition (IC50) was 0.462 µM in test [1] and 8.73 µM in the test on A549.
For the compound `Cc1ccc2[nH]c3c(c2c1)CCN(CCCN)C3c1cccc(O)c1` (racemic), the IC50 in test [1] is 0.083 µM; with A549, 6.86 µM.
On to `Cc1ccc2[nH]c3c(c2c1)CCN(C(=O)C(C)C)C3c1c[nH]c2ccccc12` (racemic), for which the concentration for half-maximal inhibition (IC50) in test [1] is 0.216 µM; in the test on A549 it was more than 10 µM.
`CCC(=O)N1C(C(=O)O)Cc2c([nH]c3ccccc23)C1c1cccc(O)c1` (racemic): the half-inhibitory concentration (IC50) was 0.118 µM in test [1] and more than 10 µM with A549.
As to `Cc1ccc2[nH]c3c(c2c1)CCN(CCN)C3c1cccc(O)c1` (racemic), the IC50 was 0.237 µM in test [1] and 7.79 µM with A549.
Consider `CCC(c1nc2cc(Cl)ccc2c(=O)n1Cc1ccccc1)N(CCCN(C)C)C(=O)c1ccc(Br)cc1` (stereo not given) [CK0106023], for which the IC50 in test [1] is 0.049 µM; in the test with AGS, 5.1 µM; in the test with PC-3, more than 10 µM; in the test on A549 it was 7.02 µM; in the test with HepG2, more than 10 µM; with HT-29, 3.33 µM.
Take `CCCC(=O)N1CCc2c([nH]c3ccc(C)cc23)C1c1c[nH]c2ccccc12` (racemic): the figures for the IC50 (in test [1]; in the test with A549) were less than 0.001 µM and more than 10 µM, respectively.
For `CC(=O)N1CCc2c([nH]c3ccc(C)cc23)C1c1c[nH]c2ccccc12` (racemic), the IC50 is 0.051 µM in test [1] and more than 10 µM in the test on A549.
For the compound `CC(C)C(=O)N1CCc2c([nH]c3ccc(Cl)cc23)C1c1c[nH]c2ccccc12` (racemic), the half-maximal inhibitory concentration (IC50) in test [1] came to 1.7 µM; in the test with A549, 6.83 µM.
As to `Cc1ccc2[nH]c3c(c2c1)CCN(C(=O)c1ccc(N)cc1)C3c1cccc(O)c1` (racemic), the IC50 in test [1] is 0.05 µM; with AGS it was 8.86 µM; in the test with PC-3, more than 10 µM; in the test on A549 it was 7.93 µM; with HepG2, more than 10 µM; in the test on HT-29, 7.47 µM.
Regarding `Nc1ccc(C(=O)N2CCc3c([nH]c4ccc(Cl)cc34)C2c2cccc(O)c2)cc1` (racemic), the IC50 was found to be 0.076 µM in test [1]; 6.07 µM in the test on AGS; 7.3 µM with PC-3; 6.66 µM with A549; 8.52 µM in the test on HepG2; 6.3 µM in the test with HT-29.
Take `CCOC(=O)C1Cc2c([nH]c3ccccc23)C(c2cccc(O)c2)N1C(=O)CC` (racemic): the half-maximal inhibitory concentration (IC50) is 0.075 µM in test [1] and more than 10 µM with A549.
On the same counts, the results for `Cc1ccc2[nH]c3c(c2c1)CCN(Cc1ccccc1)C3c1cccc(O)c1` (racemic) are 12.4 µM and 6.86 µM.
Turning to `CC(C)Oc1cccc(C2c3[nH]c4ccc(Cl)cc4c3CCN2CCN)c1` (racemic), the half-maximal inhibitory concentration (IC50) in the test on AGS was 8.39 µM; with PC-3, more than 10 µM; in the test with A549, 8.7 µM; in the test with HepG2 it was more than 10 µM; with HT-29, 7.44 µM.
Turning to `Oc1cccc(C2c3[nH]c4ccc(Cl)cc4c3CCN2Cc2ccccc2)c1` (racemic), the IC50 amounted to 0.71 µM in test [1] and 5.7 µM in the test on A549.
On the same counts, the results for `O=C(NCCO)C1Cc2c([nH]c3ccccc23)C(c2cccc(O)c2)N1` (racemic) are 0.29 µM and more than 10 µM.
On the same counts, the results for `CC(N)C(=O)N1CCc2c([nH]c3ccc(Cl)cc23)C1c1cccc(O)c1` (stereo not given) are 0.483 µM and 5.65 µM.
Consider `Cc1ccc2[nH]c3c(c2c1)CCN(CCCCN)C3c1cccc(O)c1` (racemic), for which the half-maximal inhibitory concentration (IC50) in test [1] was determined as 0.454 µM; in the test on A549 it was 9.19 µM.
As to `NCCC(=O)N1CCc2c([nH]c3c(Cl)cccc23)C1c1cccc(O)c1` (racemic), the 50% inhibitory concentration (IC50) in test [1] was 0.04 µM; in the test with AGS, 1.31 µM; in the test on PC-3, 1.28 µM; in the test with A549 it was 0.94 µM; in the test with HepG2, 7.47 µM; in the test with HT-29, 5.75 µM.

As a reminder, the IC50 is the concentration that gives 50% inhibition.

For the origin of these results see ChEMBL document CHEMBL1166005, “Discovery of tetrahydro-beta-carbolines as inhibitors of the mitotic kinesin KSP” (Bioorg Med Chem, 2010).
